Consider six compounds from ChEMBL document CHEMBL4346668, “Novel multitarget inhibitors with antiangiogenic and immunomodulator properties” (Eur J Med Chem, 2019).

The source made the active and inactive calls. The calls are words filed in the database; no cut-off is given here. A value given as a limit tells only on which side of the number the result lay.

The test system of assay [1] is HT-29. Put plainly: Antiproliferative activity against human HT-29 cells incubated for 2 days by MTT assay. The assay is classed as functional, cell-based. To be noted: HT-29, 48 h. In outline:
(§1)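 MTT assay. Cells seeded at 3 × 10³/well (HeLa, A549, HMEC-1, HEK-293) or 5 × 10³/well (HT-29, MCF-7) in their growth media with serial compound dilutions from 10 mM DMSO stocks. Incubated 2 days at 37 °C, 5% CO₂, then MTT added for 3 h and formazan dissolved in DMSO. A540 read and viability expressed versus untreated cells. IC₅₀ determined graphically; three independent experiments.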

The subject of assay [2] is MCF7. Put plainly: Antiproliferative activity against human MCF7 cells incubated for 2 days by MTT assay. The assay is classed as functional, cell-based. As to conditions: MCF7, 48 h. A digest of the protocol: as §1
For orientation: Tetrazolium dyes change colour on reduction, which living cells bring about.

Assay [3] has as its system HeLa. Put plainly: Antiproliferative activity against human HeLa cells incubated for 2 days by MTT assay. The format is functional, cell-based. As to conditions: 48 h. In outline:
as §1

Assay [4] concerns A549. Put plainly: Antiproliferative activity against human A549 cells incubated for 2 days by MTT assay. The assay is classed as functional, cell-based. To be noted: A549, 48 h. In outline:
as §1

Assay [5] has as its system HEK293. Put plainly: Antiproliferative activity against HEK293 cells incubated for 2 days by MTT assay. As to conditions: Homo sapiens, HEK293, 48 h. The format is cell-based. A digest of the protocol: as §1
Assay [6] has as its system A549. Put plainly: Immunomodulatory activity in human A549 cells assessed as reduction in PD-L1 expression level at 100 uM incubated for 24 hrs by ELISA relative to control. The format is functional. The arrangement: scale not given: the % may be the effect or the level left. A digest of the protocol: (§2)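 A549 cells (3·10⁵/well) treated 24 h with compound; final concentration 100 µM for some compounds and 15 µM for others per table footnote. Lysates protein-normalized by Bradford, and PD-L1 and c-Myc quantified by commercial ELISA kits as % of DMSO-treated cells. Mean ± SD of three experiments.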
(In general: An ELISA detects its analyte on a solid surface through an enzyme-linked reagent.)

Assay [7] concerns A549. Put plainly: Immunomodulatory activity in human A549 cells assessed as reduction in c-Myc expression level at 100 uM incubated for 24 hrs by ELISA relative to control. The format is functional. The arrangement: scale not given: the % may be the effect or the level left. A digest of the protocol:
as §2

For assay [8], the system named is HT-29. Put plainly: Antiproliferative activity against human HT-29 cells at 200 uM incubated for 24 hrs in presence of Jurkat T cells by trypan blue staining based Neubauer chamber method relative to control. The format is functional. In outline: (§3)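 Co-culture of 5 × 10⁴ tumor cells/well with 2 × 10⁵ PD-1-expressing Jurkat T cells in 1.5 mL, treated 24 h with compound at 200 µM. Supernatant discarded; tumor cells trypsinized, stained with trypan blue and living cells counted in a Neubauer chamber. Proliferation inhibition (%) attributable to Jurkat presence reported; representative of three experiments.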

In assay [9] the test system is A549. Put plainly: Antiproliferative activity against human A549 cells at 200 uM incubated for 24 hrs in presence of Jurkat T cells by trypan blue staining based Neubauer chamber method relative to control. The format is functional. A digest of the protocol:
as §3

Assay [10] relates to A549. Put plainly: Immunomodulatory activity in human A549 cells assessed as inhibition of c-Myc level at 100 uM incubated for 24 hrs by confocal laser scanning microscopic method. The format is functional, cell-based. A digest of the protocol:
(§4)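 A549 cells on cover glass treated 24 h at 100 µM, permeabilized with PEM-Triton X-100 0.5% and fixed in 3.7% formaldehyde. Direct immunostaining 2 h at 37°C in darkness with anti-PD-L1-AlexaFluor647 (excitation 650, emission 665 nm) and anti-c-Myc-FITC (excitation 488, emission 496–535 nm). Confocal microscopy, 63x oil objective.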

In assay [11] the test system is A549. Put plainly: Immunomodulatory activity in human A549 cells assessed as inhibition of PD-L1 level at 100 uM incubated for 24 hrs by confocal laser scanning microscopic method. The format is functional, cell-based. In outline:
as §4

The target in assay [12] is Programmed cell death 1 ligand 1 (Homo sapiens) (UniProt Q9NZQ7). Put plainly: Binding affinity to PDL1 (unknown origin) assessed as change in melting temperature at 100 uM by fluorescence based real time RT-PCR analysis. For orientation: Quantitative PCR measures a nucleic acid by following its amplification.
Sequence of Programmed cell death 1 ligand 1 (Homo sapiens) (Q9NZQ7 whole entry): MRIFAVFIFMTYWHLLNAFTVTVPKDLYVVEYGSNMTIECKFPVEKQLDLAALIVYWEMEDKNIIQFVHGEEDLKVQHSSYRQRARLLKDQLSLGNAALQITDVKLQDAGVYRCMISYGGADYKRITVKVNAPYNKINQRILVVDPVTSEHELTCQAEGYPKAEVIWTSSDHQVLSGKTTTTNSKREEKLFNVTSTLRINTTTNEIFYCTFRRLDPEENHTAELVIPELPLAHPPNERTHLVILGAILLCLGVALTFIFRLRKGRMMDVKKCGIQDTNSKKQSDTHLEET
Assay [13] concerns HMEC-1. Put plainly: Antiproliferative activity against HMEC1 cells incubated for 2 days by MTT assay. The format is cell-based. As to conditions: Homo sapiens, HMEC-1, 48 h. A digest of the protocol: as §1
The subject of assay [14] is HMEC-1. Put plainly: Effect on VEGFR2 in HMEC1 cells assessed as membrane VEGFR2 level at 100 uM incubated for 24 hrs by flow cytometric analysis relative to control. The assay is classed as functional, Homo sapiens. A digest of the protocol: (§5)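 HMEC-1 cells exposed 24 h to compound at 100 µM. Membrane VEGFR-2 measured on fixed cells stained with Alexa Fluor 647 anti-CD309; total VEGFR-2 measured after Triton X-100 permeabilization before fixation. Read by flow cytometry as % of DMSO control.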

For assay [15], the system named is HMEC-1. Put plainly: Effect on VEGFR2 in HMEC1 cells assessed as total VEGFR2 level at 100 uM incubated for 24 hrs by flow cytometric analysis relative to control. The format is functional, Homo sapiens. In outline:
as §5

Assay [16] deals with A549. Put plainly: Effect on VEGFR2 in human A549 cells assessed as membrane VEGFR2 level at 100 uM incubated for 24 hrs by flow cytometric analysis relative to control. The format is functional. A digest of the protocol:
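A549 cells exposed 24 h to compound at 100 µM. Membrane VEGFR-2 stained on fixed cells with Alexa Fluor 647 anti-VEGFR-2; Triton X-100 permeabilization before fixation used for total VEGFR-2. Flow cytometry, % of DMSO control; mean ± SD of three experiments.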

The test system of assay [17] is A549. Put plainly: Effect on VEGFR2 in human A549 cells assessed as total VEGFR2 level at 100 uM incubated for 24 hrs by flow cytometric analysis relative to control. The assay is classed as functional.
The test system of assay [18] is HMEC-1. Put plainly: Antiangiogenic activity against HMEC1 cells assessed as inhibition of tube formation incubated for 20 hrs by matrigel based tube formation assay. The format is functional, Homo sapiens. In outline: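 HMEC-1 cells in EGM-2MV medium seeded at 2 x 10⁴ cells/well on Matrigel (10 mg/mL, gelled 30 min at 37°C) and attached for 30 min. Compounds were added at different concentrations and tube formation was assessed after 20 h at 37°C. The minimum concentration at which inhibition began was reported. Data representative of three experiments.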

Assay [19] concerns A549. Put plainly: Induction of apoptosis in human A549 cells assessed as apoptotic cells at 100 uM incubated for 24 hrs by FITC-Annexin V staining based flow cytometric analysis (reference value: 20%). The format is functional.
The test system of assay [20] is A549. Put plainly: Effect on VEGFR2 in human A549 cells assessed as membrane VEGFR2 level at 10 uM incubated for 24 hrs by flow cytometric analysis relative to control. The assay is classed as functional. In outline:
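A549 cells incubated 24 h with compound at 10 µM. Membrane VEGFR-2 (fixed cells) and total VEGFR-2 (permeabilized or lysate) stained with Alexa Fluor 647 anti-CD309 and quantified by flow cytometry relative to DMSO control; mean ± SD of three experiments.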

Assay [21] concerns A549. Put plainly: Effect on VEGFR2 in human A549 cells assessed as total VEGFR2 level at 10 uM incubated for 24 hrs by flow cytometric analysis relative to control. The assay is classed as functional.
Assay [22] concerns HMEC-1. Put plainly: Effect on VEGFR2 in HMEC1 cells assessed as membrane VEGFR2 level at 10 uM incubated for 24 hrs by flow cytometric analysis relative to control. The format is functional, Homo sapiens. A digest of the protocol:
(§6)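 HMEC-1 cells exposed 24 h to compound. Membrane VEGFR-2 measured on fixed cells stained with Alexa Fluor 647 anti-CD309; total VEGFR-2 measured on lysates or permeabilized cells. Read by flow cytometry as % of DMSO control; mean ± SD of three experiments.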

In assay [23] the test system is HMEC-1. Put plainly: Effect on VEGFR2 in HMEC1 cells assessed as total VEGFR2 level at 10 uM incubated for 24 hrs by flow cytometric analysis relative to control. The assay is classed as functional, Homo sapiens. In outline: as §6
Assay [24] deals with Vascular endothelial growth factor receptor 2 (Homo sapiens) (UniProt P35968).
Sequence of Vascular endothelial growth factor receptor 2 (Homo sapiens) (P35968 whole entry): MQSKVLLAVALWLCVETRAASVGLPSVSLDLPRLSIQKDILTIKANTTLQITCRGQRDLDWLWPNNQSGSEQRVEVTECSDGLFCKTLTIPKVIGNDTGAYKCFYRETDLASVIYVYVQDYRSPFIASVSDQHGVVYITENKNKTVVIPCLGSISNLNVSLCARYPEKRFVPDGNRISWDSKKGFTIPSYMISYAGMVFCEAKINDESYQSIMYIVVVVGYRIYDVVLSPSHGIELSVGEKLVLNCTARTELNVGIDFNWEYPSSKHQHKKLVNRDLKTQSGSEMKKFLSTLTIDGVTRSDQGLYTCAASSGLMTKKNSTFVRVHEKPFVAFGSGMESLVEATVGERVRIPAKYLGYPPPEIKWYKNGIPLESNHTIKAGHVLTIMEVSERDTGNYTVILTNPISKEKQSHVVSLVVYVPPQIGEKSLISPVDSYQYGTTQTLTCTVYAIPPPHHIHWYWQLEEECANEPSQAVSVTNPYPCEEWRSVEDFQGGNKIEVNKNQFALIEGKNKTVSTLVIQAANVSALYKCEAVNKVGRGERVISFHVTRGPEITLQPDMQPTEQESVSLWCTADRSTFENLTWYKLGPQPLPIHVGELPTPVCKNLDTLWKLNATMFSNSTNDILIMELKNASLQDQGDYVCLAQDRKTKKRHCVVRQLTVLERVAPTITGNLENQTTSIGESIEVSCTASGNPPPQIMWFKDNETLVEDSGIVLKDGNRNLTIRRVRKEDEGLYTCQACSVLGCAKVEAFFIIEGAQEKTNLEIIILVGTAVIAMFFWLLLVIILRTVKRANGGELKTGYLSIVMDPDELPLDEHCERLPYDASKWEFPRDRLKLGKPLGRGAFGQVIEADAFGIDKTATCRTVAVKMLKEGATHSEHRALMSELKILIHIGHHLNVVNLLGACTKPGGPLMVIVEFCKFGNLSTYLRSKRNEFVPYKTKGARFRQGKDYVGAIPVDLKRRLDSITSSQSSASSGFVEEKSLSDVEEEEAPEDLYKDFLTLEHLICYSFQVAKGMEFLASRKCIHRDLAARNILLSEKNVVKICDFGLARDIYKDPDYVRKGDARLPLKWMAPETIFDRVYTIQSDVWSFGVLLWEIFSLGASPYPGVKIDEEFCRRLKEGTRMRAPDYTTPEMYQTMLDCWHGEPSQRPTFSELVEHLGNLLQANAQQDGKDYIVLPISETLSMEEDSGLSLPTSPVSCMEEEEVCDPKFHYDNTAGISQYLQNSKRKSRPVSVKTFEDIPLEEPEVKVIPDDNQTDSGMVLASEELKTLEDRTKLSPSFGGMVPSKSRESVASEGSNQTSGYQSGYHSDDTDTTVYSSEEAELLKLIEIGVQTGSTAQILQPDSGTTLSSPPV

For the compound `Cc1c(COc2ccc(CN3CCCCC3C(=O)O)cc2Br)cccc1-c1ccccc1` (centres undefined), the half-inhibitory concentration (IC50) was 19 µM in assay [1]; 20 µM in assay [2]; greater than 100 µM in assay [3]; 6 µM in [4]; 60 µM in assay [5]. Also, the Activity in [6] is listed as 68%; in assay [7], 60%; in assay [8] it was 53%; in assay [9] it was 55%. For the same compound, the result in assay [10] and in assay [11] was Active. Further, the ΔTm in assay [12] worked out at 3.68 °C.
As to `CNC(=O)c1cc(Oc2ccc(NC(=O)Nc3ccc(Cl)c(C(F)(F)F)c3)cc2)ccn1` [SORAFENIB], the IC50 in assay [1] stood at 17 µM; in assay [2], 14 µM; in [3] it was 6.1 µM; in assay [4] it was 27 µM; in assay [13], 34 µM; in assay [5], 5 µM. For the same compound, the Activity in [14] is given as 46%; in assay [15] it was 64%; in assay [16], 92%; in assay [17], 85%; in assay [19], 48%; in [20], 92%. Besides, the Activity came to 85% in assay [21], 46% in assay [22] and 64% in assay [23]. Also, the MAC in assay [18] amounted to 10 µM.
For `COc1ccc(Cc2cn(CCNC(=O)Nc3ccc(C)cc3)nn2)cc1`, the IC50 in assay [1], in assay [2], in assay [3], in [4], in assay [13] and in assay [5] was greater than 200 µM each time. Also, the Activity in assay [14] stood at 97%; in assay [15] it was 90%; in assay [6], 66%; in [7] it was 70%; in [8], 22%; in [9], 6%. Further, the results for the ΔTm in assay [12] and in [24] were 3.09 °C and 3.68 °C, respectively.
In the case of `COc1ccc(/C=C/c2cccc(NC(=O)Nc3ccccc3Cl)c2)cc1`, the IC50 in assay [1] is 47 µM; in assay [2], greater than 100 µM; in assay [3], greater than 100 µM; in [4], 61 µM; in assay [13] it was greater than 100 µM; in assay [5], 57 µM. The MAC in assay [18] was found to be 10 µM. Besides, the Activity in [6] is listed as 74%; in assay [19], 42%; in [20] it was 109%; in assay [21], 42%; in assay [22], 76%; in assay [23], 121%. Besides, the figures for the ΔTm in assay [12] and in [24] were 5.09 °C and 10.2 °C, respectively.
For `COc1ccc(Cc2cn(CCNC(=O)Nc3cccc(Cl)c3)nn2)cc1`, the IC50 in assay [1], in assay [2], in assay [3], in assay [4], in assay [13] and in assay [5] was greater than 200 µM throughout. In addition, the Activity in assay [14] is 74%; in [15], 81%; in assay [16] it was 95%; in [17] it was 86%; in assay [6], 70%; in assay [7], 60%. Besides, the Activity in [8] was 76%; in [9] it was 49%. For the same compound, the MAC in assay [18] turned out to be 50 µM. For the same compound, the shift in melting temperature (ΔTm) amounted to 1.89 °C in assay [12] and 7.34 °C in assay [24].
Turning to `COc1ccc(Cc2cn(CCNC(=O)Nc3ccc(Cl)cc3)nn2)cc1`, the IC50 in assay [1], in assay [2], in assay [3], in assay [4], in [13] and in assay [5] was greater than 200 µM each time. The Activity in [14] came out at 90%; in assay [15] it was 102%; in assay [6], 69%; in assay [7], 73%; in assay [8], 84%; in assay [9] it was 16%. Besides, the MAC in assay [18] turned out to be 400 µM. The thermal shift (ΔTm) in [12] is 1.93 °C; in assay [24], 5.09 °C.

A word on the IC50: it is the concentration at which inhibition is half-maximal. In general, ΔTm refers to the shift of the melting midpoint relative to a reference.
